Bioassay records: PubChem BioAssay, several laboratories
STAT3 inh – reduces IL-6 driven STAT3 reporter signal | U3A cells, IL-6 STAT3-luciferase reporter, luminescence; host cell line lacks STAT1 | inhibition, % at 5.5 µM | hit rate 0.89% among 190,000 | AID 862;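 active means inhibition above the mean inhibition across all screened compounds plus 3 SD, cut at about 44% in these data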;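 further: 0% = DMSO only wells and 100% = 100 µM nifuroxazide control wells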
STAT1 blocker – STAT1 signaling inhibition | inhibition, % at 5.5 µM | hit rate 0.35% among 200,000 | NIH 3T3 STAT1-luciferase reporter, IFN-gamma, luminescence | AID 920;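 active means inhibition above a set limit, the mean inhibition across all tested compounds plus 3 SD, cut at about 34% in these data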;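 further: 0% = IFN-gamma with DMSO and 100% = IFN-gamma with 300 µM nifuroxazide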
NF-kB expr up – raises NF-kB expression in human neuronal cells; AID 1239; fold change at 12.5 µM; hit rate 1.6% among 190,000; NF-kB reporter expression; stronger effect = higher value; in the data active means fold change above about 3.3
STAT1 activator – STAT1 signaling activation; hit rate 2.6% among 200,000; NIH 3T3 STAT1-luciferase reporter, IFN-gamma, luminescence; 100% = IFN-gamma alone, no compound; activation (% of control), % at 5.5 µM;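 active means activation above the screen-wide mean activation plus 3 SD, cut at about 130% in these data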;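 further: raw ratio to IFN-gamma control signal so 100% means no change and 0% no light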
STAT3 act – STAT3 signaling activation; hit rate 0.91% among 190,000; U3A cells, IL-6 STAT3-luciferase reporter, luminescence; 100% = signal with IL-6 EC80 alone; activation (% of control), % at 5.6 µM; AID 871;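 active means activation above the screen-wide mean of compound activation plus 3 SD, cut at about 130% in these data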;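 further: 0% = background luminescence of wells with medium and substrate only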
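Assay system – human STAT1-deficient U3A cells with stable STAT3-luciferase reporter · Also added – IL-6 (33 ng/mL) · Schedule – compound 1 h, then IL-6 6 h at 37 °C · Technique – reporter luminescence signal · Evaluation – % activation versus median of IL-6-stimulated wells · Benchmarks – IL-6-only wells as 100% reference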
APP 5'UTR act – activates APP 5'UTR luciferase reporter; hit rate 1% among 190,000; SH-SY5Y APP 5'UTR luciferase reporter, luminescence; zero percent = DMSO vehicle wells; activation, % at 2 µM;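 active means activation above a set limit, based on mean plus 3 SD of controls, cut at about 140% in these data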
STAT1 activ conf – STAT1 activation, confirmation assay; activation (% of control), % at 5.7 µM; shares compounds with STAT1 activator; AID 1262; hit rate 97% among 1,200; NIH 3T3 STAT1-luciferase reporter, IFN-gamma potentiation, luminescence; 100% = IFN-gamma EC80 alone, no compound;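 active means activation above a set limit carried over from the earlier primary STAT1 screen, cut at about 140% in these data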;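 further: simple ratio to median IFN-gamma plus DMSO wells so 0% means no light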
NFkB act – activates NF-kappaB, counter-screen to STAT1 activators; AID 1306; HEK293T NF-kB luciferase reporter, TNF-alpha stimulated, luminescence; 100% = TNF-alpha with vehicle only; activation (% of control), % at 5.7 µM; hit rate 43% among 1,200; shares compounds with STAT1 activator;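 active means activation above the mean of solvent-only control wells plus 3 SD, set per campaign, cut at about 130% in these data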;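 further: TNF-alpha given at a submaximal dose yielding about 80% of full reporter signal; values are well signal over median control so 100% means no change and 0% no light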
STAT3 act 2 – activates human STAT3, counter-screen to STAT1 activators. shares compounds with STAT1 activator. U3A cells STAT3-luciferase reporter, IL-6, luminescence; cells lack STAT1; 100 = IL-6 alone, no compound effect. activation (% of control), % at 5.7 µM. hit rate 46% among 1,200. AID 1316;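 active means activation above the solvent-only control well mean plus 3 SD, set per plate batch, cut at about 110% in these data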;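 further: 0% = no luminescence and 100% = median IL-6 plus DMSO wells; higher means more STAT3 reporter activation so hits are non-selective activators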
An asterisk follows results filed as active; / = no result shown. Hits are enriched below; roughly 4.9% of the tested compounds scored in any of these assays.

SMILES | STAT3 inh | STAT1 blocker | NF-kB expr up | STAT1 activator | STAT3 act | APP 5'UTR act | STAT1 activ conf | NFkB act | STAT3 act 2
Cc1ccc(N/C=C2/Sc3ccccc3NC2=O)cc1 | 11.7 | -77.2 | 1.73 | 168.4* | 93.7 | 122.6 | 192.1* | 134.6* | 90.5
COc1ccc(NC2CC(=O)N(CCc3ccccc3)C2=O)cc1 (centres undefined) | -0.8 | 2.3 | 1.48 | 97.9 | 102.3 | 45.5 | / | / | /
Cc1cs/c(=N/C(=S)Nc2ccccc2)n1C | 10.5 | -86.5 | 4.01* | 178.2* | 93.9 | 132.9 | 204.2* | 132.6 | 106.9
O=C(/C=C/c1cn(-c2ccccc2)nc1-c1ccccc1)Nc1ccc(C(=O)O)cc1 | -26.5 | -60.1 | 2.56 | 152.5* | 127.3 | 12.4 | 147.7* | 112.9 | 114.0*
Cc1ccccc1Nc1nc(N)nc(COC(=O)c2ccc(S(=O)(=O)N(C)C)cc2)n1 | 2.2 | -0.2 | 0.96 | 100.2 | 97.4 | -4.7 | / | / | /
O=C(NCCSc1ccccc1)c1ccc(Br)cc1 | 2.9 | -63.9 | 10.1* | 157.2* | 98.3 | 179.5* | 205.5* | 116.1 | 111.5*
Clc1ccc(-c2csc(N3CCOCC3)n2)cc1 | 9.4 | -62.7 | 4.93* | 159.5* | 92.8 | 117.9 | 176.5* | 139.0* | 96.1
CCOCC(=O)Nc1nc2ccc(OCC)cc2s1 | 27.9 | -56.4 | 2.84 | 151.9* | 78.4 | 83.7 | 167.2* | 124.6 | 100.8
Brc1ccc2[nH]c3c(N4CCc5ccccc5C4)ncnc3c2c1 | 36.7 | 24.8 | 0.46 | 79.3 | 69.4 | -10.4 | / | / | /
NC(=O)CSc1nc2cc3c(cc2c(=O)n1CCCC(=O)NCc1ccc2c(c1)OCO2)OCO3 | 10.9 | -1.6 | 1.05 | 99.9 | 98.3 | -12.9 | / | / | /
c1ccc(CSCc2cn3ccccc3n2)cc1 | 4.6 | -58.9 | 5.12* | 152.9* | 97.2 | 105.1 | 168.3* | 131.8 | 111.1*
CCOC(=O)c1c(NC(=O)CSc2nnc3ccccn23)sc2c1CCC2 | 8.1 | -0.5 | 1.19 | 100.6 | 92.2 | -0.4 | / | / | /
CC(=O)c1ccc(N2CCN(CC(O)COCc3ccco3)CC2)cc1 (centres undefined) | 6.1 | 4.1 | / | 94.7 | 99.1 | -4.1 | / | / | /
O=C(Nc1ccc2c(c1)CCC2)c1cccs1 | 14.3 | -60.6 | 6.16* | 156.8* | 92.3 | 91.6 | 197.6* | 136.4* | 104.0
CCN(CC)S(=O)(=O)c1cc(OC)c(Cl)cc1OC | 8.9 | -4.9 | 0.89 | 102.4 | 97.1 | 12.5 | / | / | /
CCOc1ccc(S(=O)(=O)N/N=C2/CC(c3ccccc3)Oc3ccccc32)cc1 (centres undefined) | 0.1 | -4.1 | 1.57 | 103.8 | 106.7 | 22.0 | / | / | /
Cc1sc(NC(=O)c2ccco2)nc1-c1ccccc1 | 17.8 | -111.2 | 6.88* | 201.7* | 87.7 | 170.5* | 236.6* | 135.1* | 112.2*
O=[N+]([O-])c1cccc(-c2nnc(-c3ccccc3)o2)c1 | 5.9 | -59.7 | 3.03 | 153.3* | 98.8 | 114.8 | 161.0* | 121.4 | 100.1
Cc1ccc(-c2nnn(CC(=O)N(c3ccc4c(c3)OCCO4)C(C(=O)NCC3CCCO3)c3ccc(F)cc3)n2)o1 (centres undefined) | 2.2 | 2.7 | 1.07 | 99.1 | 102.4 | -12.0 | / | / | /
O=C(N/N=C/C=C/c1ccccc1)c1cccs1 | 17.6 | -60.9 | 3.55* | 156.7* | 89.1 | 77.8 | 165.2* | 137.0* | 99.0
COc1ccc(-c2cc(-c3ccc(OC)cc3)[nH]n2)cc1 | 14.8 | -56.0 | 1.42 | 151.3* | 89.4 | 53.5 | 162.3* | 123.1 | 94.5
O=C(CCNc1ccc(Cc2ccncc2)cc1)c1ccc([N+](=O)[O-])cc1 | 6.5 | -0.8 | 0.97 | 100.1 | 96.6 | 12.1 | / | / | /
COc1ccc(-n2ncc3c(NCc4ccco4)ncnc32)cc1 | 11.5 | -67.9 | 3.22 | 162.2* | 93.5 | 95.4 | 185.2* | 138.0* | 114.5*
O=C(N/N=C\c1ccco1)Nc1cccc(Cl)c1 | -5.5 | -60.0 | 3.3* | 153.4* | 102.4 | 80.4 | 172.5* | 133.2* | 105.6
COc1ccc(-c2nn3c(-c4ccccc4)nnc3s2)cc1 | 3.7 | -7.7 | 1.05 | 107.0 | 104.5 | 8.3 | / | / | /
SMILES | STAT3 inh | STAT1 blocker | NF-kB expr up | STAT1 activator | STAT3 act | APP 5'UTR act | STAT1 activ conf | NFkB act | STAT3 act 2
Cc1cc(C(=O)CN2C(=O)NC3(CCCCC3)C2=O)c(C)n1Cc1ccco1 | -18.9 | -68.2 | 1.17 | 158.1* | 120.1 | 121.5 | 179.9* | 136.8* | 134.1*
COc1ccc(C(=O)CSc2nnc3ccccn23)cc1OC | -7.5 | -5.9 | 1.34 | 103.5 | 115.2 | 11.3 | / | / | /
O=[N+]([O-])c1ccc(/C=C/c2ccc3cccc([N+](=O)[O-])c3n2)cc1 | 16.8 | -13.6 | 1.13 | 112.1 | 87.4 | -12.4 | / | / | /
O=C(O)COCC(=O)Nc1ccc(-n2cnnn2)cc1 | 12.0 | -3.0 | 1.21 | 102.5 | 96.1 | -0.4 | / | / | /
O=C(Cc1ccccc1F)Nc1ccc(SC(F)F)cc1 | -7.8 | -70.5 | 5.31* | 162.3* | 110.3 | 152.8* | 169.4* | 127.8 | 127.2*
CCCN(CCC)CC(O)COc1ccc2c(c1)OCO2 (centres undefined) | 1.4 | -10.7 | 1.1 | 108.0 | 102.0 | 0.8 | / | / | /
CCCN1C=CC(=C/C=C(\C#N)C(=O)OCC)C=C1 | -10.5 | -70.3 | 2.75 | 164.3* | 112.8 | 120.0 | 182.5* | 123.9 | 133.5*
COC(=O)/C=C1\OC(c2ccccc2)=CC1=O | -3.0 | -6.0 | 0.84 | 105.3 | 103.2 | -11.9 | / | / | /
Cc1ccc(/C=N/n2c(C)nnc2C)o1 | -6.4 | -8.0 | 1.12 | 107.3 | 101.0 | 17.9 | / | / | /
COCCNc1nnc(SC(C)C(=O)Nc2ccc(-c3nc4ccc(C)cc4s3)cc2)s1 (centres undefined) | 20.4 | -65.8 | 4.48* | 159.8* | 81.8 | -14.1 | 200.4* | 123.1 | 102.2
CCOC(=O)c1sc(-c2ccc(OC)cc2)cc1N | -1.6 | -62.1 | 7.1* | 156.7* | 104.9 | 158.7* | 205.5* | 136.8* | 108.6
CCC(C)NC(=O)c1cc2cc3ccc(OC)cc3nc2s1 (centres undefined) | 30.2 | -58.5 | 5.02* | 153.4* | 78.2 | 214.1* | 252.0* | 130.4 | 102.1
COC(=O)CSc1nc2ccc(C)cc2cc1C#N | 19.3 | -60.9 | 11.3* | 153.1* | 88.4 | 118.7 | 275.1* | 152.5* | 107.6
COc1ccc(/C=N/Nc2ccccn2)c(OC)c1OC | 9.9 | -16.7 | 1.01 | 114.9 | 93.8 | 35.9 | / | / | /
Cc1oc(-c2cccc3ccccc23)nc1CN1CCN(c2ncnc3ccccc23)CC1 | 15.2 | 10.6 | 0.55 | 88.3 | 92.7 | -11.1 | / | / | /
